The T/C is the ratio of treated to control. The bioavailability is the share of a dose that reaches the circulation, judged against a reference dose that is usually intravenous. Low readings indicate poor availability, high ones good availability. As a reminder, the Cmax is the highest concentration seen after dosing. By inhibition in vivo is commonly meant the percentage by which the read-out fell short of the control. By Tmax is commonly meant the time at which the peak concentration occurs. For orientation: AUC means concentration integrated over time. Broadly, the pKd is the Kd on a negative log10 scale, so that one unit is a factor of ten. Lower therefore signals a large Kd.

The structures appear in SMILES notation. pKd: −log10 of the molar value.

Here are results for one compound from ChEMBL document CHEMBL4342410, “Design and Discovery of N-(3-(2-(2-Hydroxyethoxy)-6-morpholinopyridin-4-yl)-4-methylphenyl)-2-(trifluoromethyl)isonicotinamide, a Selective, Efficacious, and Well-Tolerated RAF Inhibitor Targeting RAS Mutant Cancers: The Path to the Clinic” (J Med Chem, 2020).

The nature of series [1]: Clearance in rat at 2 mg/kg, iv or 4 mg/kg, po. The format is ADME, organism-based. The conditions noted are these: in vivo.
The test system of series [2] is Calu-6. The experiment in a line: Antitumor activity against human Calu6 cells harboring KRAS Q61K mutant xenografted in nude rat assessed as tumor growth at 15 mg/kg, po administered daily for 18 days starting from day 13 post tumor implantation and measured on day 31 relative to control. The format is functional. The method in brief:
(§1)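 Nude rats bearing Calu-6 (KRAS Q61K) human NSCLC xenografts received vehicle or drug p.o. daily at 15, 35, 75 or 150 mg/kg. Dosing began 13 days after tumor implantation and ran to day 31, i.e. 18 days of treatment. Tumor volumes were read out as %T/C or % regression versus vehicle on day 31. Body weight was also tracked.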
In general terms: Xenograft models place foreign cells or tissue in a host animal.

The nature of series [3]: Time of last measurable concentration in nude rat xenografted with human Calu6 cells harboring KRAS Q61K mutant at 150 mg/kg, po administered daily for 18 days starting from day 13 post tumor implantation and measured on day 31. The format is ADME, organism-based. As to conditions: in vivo, 432 h. The method in brief:
(§2)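 Calu-6 xenograft nude rats were dosed orally once daily at 15, 35, 75 or 150 mg/kg from day 13 after implantation to day 31. Plasma was collected after the last dose on day 31, drug concentrations were measured, and PK parameters including AUC were calculated for each dose.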

The nature of series [4]: Oral bioavailability in dog at 0.4 mg/kg. The format is ADME, organism-based, Canis lupus familiaris. As to conditions: in vivo.
Series [5] in a line: Time of last measurable concentration in nude rat xenografted with human Calu6 cells harboring KRAS Q61K mutant at 75 mg/kg, po administered daily for 18 days starting from day 13 post tumor implantation and measured on day 31. The format is ADME, organism-based. As to conditions: in vivo, 432 h. The procedure, abridged:
as §2

Series [6] can be described thus: Cmax in nude rat xenografted with human Calu6 cells harboring KRAS Q61K mutant at 150 mg/kg, po administered daily for 18 days starting from day 13 post tumor implantation and measured on day 31. The format is ADME, organism-based. Details: dose 150 mg/kg, route oral. As to conditions: in vivo. The method in brief: (§3)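 Nude rats carrying Calu-6 (KRAS Q61K) NSCLC xenografts were dosed p.o. once daily at 15, 35, 75 or 150 mg/kg from day 13 to day 31 after implant. Plasma was collected after the last dose and drug concentration was measured. AUC and Cmax were calculated per dose on day 31.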

The subject of the next series is Rattus norvegicus. Kind of series: In vivo inhibition of CRAF in nude rat xenografted with human Calu6 cells harboring KRAS Q61K mutant assessed as reduction in tumor MEK phosphorylation at 150 mg/kg, po administered as single dose measured after 24 hrs by sandwich ELISA relative to control. The format is functional. The conditions noted are these: Calu-6, po. The procedure, abridged:
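Calu-6 (KRAS Q61K) xenograft-bearing nude rats were given a single oral dose of 15, 35, 75 or 150 mg/kg. Tumor and blood were sampled at 1, 4, 7, 24 and 48 h post-dose. Tumor pMEK was quantified by MSD immunoassay and expressed as percent pMEK. Free plasma exposure was determined in parallel.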

Series [7] is described as follows: Clearance in mouse at 2 mg/kg, iv or 4 mg/kg, po. The format is ADME, organism-based. As to conditions: in vivo.
The subject of series [8] is Calu-6. Kind of series: Antitumor activity against human Calu6 cells harboring KRAS Q61K mutant xenografted in po dosed nude rat assessed as increase in tumor regression administered daily for 18 days starting from day 13 post tumor implantation and measured on day 31. The format is functional, organism-based. The procedure, abridged: as §1
Series [9] addresses T1, Platelet-derived growth factor receptor beta (Homo sapiens, UniProt P09619). Kind of series: Binding affinity to wild-type human partial length PDGFRB (V582 to Y1009 residues) expressed in bacterial expression system at 1 uM by Kinomescan method relative to control. The procedure, abridged: (§4)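 KINOMEscan competition binding panel of about 456 kinases, compound tested at 1 μM. Activity is given as % of control = [(test signal − positive control signal)/(negative control signal − positive control signal)] × 100.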

The subject of series [10] is RAF proto-oncogene serine/threonine-protein kinase (Homo sapiens), P04049 [Y340E,Y341E]. Kind of series: Binding affinity to CRAF Y340E/Y341E mutant (unknown origin) assessed as dissociation half life by rapid dilution method. The method in brief: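 Full-length CRAF carrying activating Y340E/Y341E was used in a kinase activity assay. Dissociation was measured by the rapid dilution method, and recovery of enzyme activity was followed over 6 hours of incubation. The dissociation half-life was derived from that recovery.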

The nature of series [11]: Protein binding in human plasma. As to conditions: read-out: PPB (converted). The format is ADME, cell-free.
Series [12] can be described thus: Tmax in nude rat xenografted with human Calu6 cells harboring KRAS Q61K mutant at 150 mg/kg, po administered daily for 18 days starting from day 13 post tumor implantation and measured on day 31. The format is ADME, organism-based. As to conditions: in vivo. The procedure, abridged: as §2
A short description of series [13]: Tmax in nude rat xenografted with human Calu6 cells harboring KRAS Q61K mutant at 75 mg/kg, po administered daily for 18 days starting from day 13 post tumor implantation and measured on day 31. The conditions noted are these: in vivo. The format is ADME, organism-based. The method in brief: as §2
A short description of series [14]: Volume of distribution at steady state in dog at 0.2 mg/kg, iv or 0.4 mg/kg, po. The format is ADME, organism-based, Canis lupus familiaris. The conditions noted are these: in vivo, read-out: Vdss.
In series [15] the target is T2, Discoidin domain-containing receptor 2 (Homo sapiens) (UniProt Q16832).
T2 sequence (whole entry): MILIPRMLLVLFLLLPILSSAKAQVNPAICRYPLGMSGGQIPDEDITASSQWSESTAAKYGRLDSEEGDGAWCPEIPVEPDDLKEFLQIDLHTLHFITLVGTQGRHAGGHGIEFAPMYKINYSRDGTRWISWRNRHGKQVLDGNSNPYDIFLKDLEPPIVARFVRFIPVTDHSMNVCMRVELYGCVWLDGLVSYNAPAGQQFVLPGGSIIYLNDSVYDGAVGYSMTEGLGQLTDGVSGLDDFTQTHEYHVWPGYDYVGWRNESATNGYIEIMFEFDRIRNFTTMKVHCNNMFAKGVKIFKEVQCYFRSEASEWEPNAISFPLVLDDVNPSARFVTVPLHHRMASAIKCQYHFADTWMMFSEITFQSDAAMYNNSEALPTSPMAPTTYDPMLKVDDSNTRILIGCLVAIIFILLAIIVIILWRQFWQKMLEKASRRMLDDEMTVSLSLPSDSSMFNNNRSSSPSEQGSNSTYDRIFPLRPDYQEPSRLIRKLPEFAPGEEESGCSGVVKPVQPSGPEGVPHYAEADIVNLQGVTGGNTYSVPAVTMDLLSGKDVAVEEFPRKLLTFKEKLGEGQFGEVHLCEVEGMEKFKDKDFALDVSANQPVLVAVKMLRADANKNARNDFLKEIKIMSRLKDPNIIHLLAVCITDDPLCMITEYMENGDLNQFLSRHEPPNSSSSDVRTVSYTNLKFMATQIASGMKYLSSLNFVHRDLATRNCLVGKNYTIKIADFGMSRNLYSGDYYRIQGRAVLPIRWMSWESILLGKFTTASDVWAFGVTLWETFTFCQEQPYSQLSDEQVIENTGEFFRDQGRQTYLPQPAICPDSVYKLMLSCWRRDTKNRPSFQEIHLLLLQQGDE
Kind of series: Binding affinity to wild-type human partial length DDR2 (V555 to E855 residues) expressed in mammalian expression system at 1 uM by Kinomescan method relative to control. The method in brief: as §4

A short description of series [16]: Oral bioavailability in rat at 4 mg/kg. The format is ADME, organism-based. As to conditions: in vivo.
Series [17] is described as follows: AUC (0 to 24 hrs) in nude rat xenografted with human Calu6 cells harboring KRAS Q61K mutant at 35 mg/kg, po administered daily for 18 days starting from day 13 post tumor implantation and measured on day 31. The format is ADME, organism-based. The arrangement: dose 35 mg/kg, time < 24 hr, route oral. As to conditions: in vivo. The method in brief: as §3
The target in series [18] is T1, Platelet-derived growth factor receptor beta. The experiment in a line: Binding affinity to wild-type human partial length PDGFRB (V582 to Y1009 residues) expressed in bacterial expression system by Kinomescan method.

T1 sequence (P09619 whole entry, the tested form may be a part): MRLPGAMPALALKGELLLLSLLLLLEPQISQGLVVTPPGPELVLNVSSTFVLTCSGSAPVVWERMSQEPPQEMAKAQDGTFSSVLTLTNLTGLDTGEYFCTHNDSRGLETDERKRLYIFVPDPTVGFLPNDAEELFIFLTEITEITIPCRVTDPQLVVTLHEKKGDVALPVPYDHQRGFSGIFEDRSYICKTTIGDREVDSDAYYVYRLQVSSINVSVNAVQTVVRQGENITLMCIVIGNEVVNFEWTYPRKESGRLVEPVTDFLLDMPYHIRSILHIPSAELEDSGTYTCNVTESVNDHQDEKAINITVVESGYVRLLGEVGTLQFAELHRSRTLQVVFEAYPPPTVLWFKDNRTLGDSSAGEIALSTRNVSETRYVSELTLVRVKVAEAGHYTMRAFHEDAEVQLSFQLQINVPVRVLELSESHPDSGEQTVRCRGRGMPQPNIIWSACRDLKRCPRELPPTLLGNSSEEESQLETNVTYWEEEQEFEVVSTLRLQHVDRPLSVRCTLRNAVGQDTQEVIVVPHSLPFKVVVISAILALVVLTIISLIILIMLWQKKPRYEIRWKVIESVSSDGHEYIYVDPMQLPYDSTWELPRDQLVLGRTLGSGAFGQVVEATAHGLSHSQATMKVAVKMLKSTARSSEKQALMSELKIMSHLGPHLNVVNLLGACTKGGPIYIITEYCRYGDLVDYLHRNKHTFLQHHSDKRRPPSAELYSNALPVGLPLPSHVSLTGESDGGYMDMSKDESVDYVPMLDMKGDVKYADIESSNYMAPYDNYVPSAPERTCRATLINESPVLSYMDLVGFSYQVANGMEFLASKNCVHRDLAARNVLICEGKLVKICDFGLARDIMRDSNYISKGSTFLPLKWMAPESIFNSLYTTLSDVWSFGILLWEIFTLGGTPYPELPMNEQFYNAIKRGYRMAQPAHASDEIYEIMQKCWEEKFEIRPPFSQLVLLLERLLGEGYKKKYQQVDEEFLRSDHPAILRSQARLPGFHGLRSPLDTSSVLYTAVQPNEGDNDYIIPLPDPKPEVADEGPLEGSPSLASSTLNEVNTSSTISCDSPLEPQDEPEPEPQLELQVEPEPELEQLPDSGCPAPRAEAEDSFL

Turning to `Cc1ccc(NC(=O)c2ccnc(C(F)(F)F)c2)cc1-c1cc(OCCO)nc(N2CCOCC2)c1` [NAPORAFENIB], the clearance worked out at 31 mL/min/kg in series [1] and 19 mL/min/kg in series [7]. Besides, the T/C in the series with Calu-6 [2] came to 29%. Moreover, the Tlast in series [3] and in [5] was 24 h in each case. Moreover, the results for the bioavailability in series [4] and in [16] were 79% and 38%, respectively. The compound further had a Cmax in [6] of 12.7 µM. The inhibition in vivo at 150 mg/kg with Rattus norvegicus came to 70%. Besides, the Activity entry is “Dose-dependent effect” in the series with Calu-6 [8], > 99% in [9] and 84% in [15]. Also, the T1/2 in series [10] was > 6.5 h. Moreover, the fraction unbound in [11] is 0.02. Also, the figures for the Tmax in [12] and in series [13] were 5.5 h and 2 h, respectively. Further, in series [14], the Vd amounted to 1.7 L/kg. Also, the AUC at 24 h in [17] is 25.2 µM·h. In [18], this compound showed a pKd of 7.85.
